# Screening data from PubChem.
# Rows were chosen to be rich in hits. Some 0.55% of all compounds tested hit in one or more screens of this group.
# OXTR agonist – human OXTR agonism | P30559 | CHO-OTR cells, Fluo-8 calcium fluorescence; normalized: DMSO 0%, oxytocin 100% | activation, % at 3 µM | 0.32% of 320,000 active | AID 2435;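 active = activation above the mean of all tested compounds plus 3 SD, cutoff set per screening run, cut at about 20% in these data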;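 also: peak over basal fluorescence ratio from a 100 s FLIPR kinetic read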
# Target sequence (P30559 whole entry, looked up): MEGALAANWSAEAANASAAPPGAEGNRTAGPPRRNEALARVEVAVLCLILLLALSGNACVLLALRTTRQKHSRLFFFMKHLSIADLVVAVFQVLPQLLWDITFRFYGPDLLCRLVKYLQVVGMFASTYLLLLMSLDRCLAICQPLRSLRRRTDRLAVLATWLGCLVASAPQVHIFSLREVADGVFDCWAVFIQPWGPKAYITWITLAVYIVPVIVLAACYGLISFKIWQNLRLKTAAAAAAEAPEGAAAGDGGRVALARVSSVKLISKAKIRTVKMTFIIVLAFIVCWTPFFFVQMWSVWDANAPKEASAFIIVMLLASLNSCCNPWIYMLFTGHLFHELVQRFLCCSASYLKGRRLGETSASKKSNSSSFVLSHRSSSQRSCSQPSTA
# V1R ag counter – activates human V1a receptor in oxytocin agonist counter-screen. 0.25% of 320,000 active. activation, % at 3 µM. AID 2797. P37288. CHO-V1R cells, Fluo-8 calcium fluorescence, agonist mode; 0% DMSO, 100% 3 nM vasopressin;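 active = activation above the mean activation of all tested compounds plus 3 SD, per screening run, cut at about 20% in these data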;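 also: signal is peak over basal fluorescence ratio across a 100 second FLIPR read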
# TRPN1 ag – zebrafish TRPN1 (NompC) channel agonism; activation, % at 3 µM; HEK293 zebrafish TRPN1-YFP, Fluo-8 calcium fluorescence; 100% = response to 87 µM carbachol; AID 1424; 0.18% of 220,000 active;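 active = activation above its plate's cutoff, the mean activation of test wells on that plate plus 3 SD, cut at about 19% in these data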;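 also: 0% = DMSO alone and 100% = 87 µM carbachol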
#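 Material: zebrafish TRPN1-YFP in HEK293 cells; Doses: single test compound dose, 3 µM nominal, 0.3% DMSO; Timing: dye loading 1 h at 37 °C, then 30 min room temperature; Technique: intracellular calcium fluorescence with Fluo-8; Benchmarks: high carbachol 87 µM, low DMSO alone.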
# OXTR potentiate – potentiators of human oxytocin receptor; P30559; CHO-OTR cells, Fluo-8 calcium fluorescence, potentiator mode; 0% = oxytocin EC15, 100% = EC100; activation, % at 3 µM; 0.061% of 320,000 active;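 active = activation above that plate's cutoff, the mean activation of tested compounds plus 3 SD, cut at about 6.6% in these data, passing the limit was not always enough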;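 also: 100% uses oxytocin at 75 nM as the full agonist control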
#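 test system = CHO-OTR cells, human receptor | compound = single-point 3.0 µM | schedule = 6 min compound pre-incubation at room temperature, 100 s kinetic read | signal = Fluo-8 no-wash calcium dye fluorescence, excitation 470-495 nm, emission 515-575 nm | repeats = single well per compound, singlicate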
# TRPML3 ag – agonists of human TRPML3 channel | Q8TDD5 | HEK293 TRPML3-YFP, Fluo-8 calcium fluorescence; 100% = the carbachol control signal | activation, % at 3 µM | 0.29% of 220,000 active;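 active = activation above its plate's cutoff, the mean activation of the plate's test wells plus 3 SD, cut at about 12% in these data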;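 also: 0% = DMSO only wells and 100% = carbachol wells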
#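 Test system – HEK293 line with stable expression of human TRPML3-YFP channel · Control set – carbachol 87 µM final as high control (100%), DMSO as low control (0%) · Signal – Fluo-8 calcium dye fluorescence, ex 470-495, em 515-575 nm · Incubation – 1-h 37 °C dye load, 5-s basal, 120-s post-compound reads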
# * = called active by the depositor; . = no result shown.
SMILES,OXTR agonist,V1R ag counter,TRPN1 ag,OXTR potentiate,TRPML3 ag
Cc1cccc(C)c1NC(=O)C(=O)NCCOc1ccc(Cl)cc1,22.2*,18.8,4.2,-22.0,1.0
COc1nccnc1NS(=O)(=O)c1ccc(N=Cc2c(C)[nH]n(-c3ccc(Cl)cc3)c2=O)cc1,-0.1,0.1,0.7,-4.6,0.2
Cc1cccc(-c2nnc(NC(=O)c3ccco3)s2)c1,2.3,4.3,.,-8.2,.
CCOC(=O)C1(CCc2ccccc2)CCN(C(=O)c2cnc(C)cn2)CC1,-1.1,-1.0,-0.2,-1.6,0.7
N#C/C(=N\Nc1ccc(Cl)cc1)C(N)=S,17.2,13.4,25.1*,-18.3,15.9*
Cc1cccc(C=Nc2ccc3c4c(cccc24)CC3)c1O,8.9,24.5*,9.1,-5.7,6.8
CCCCCCCCC1CC(C(=O)Nc2ccccc2)C(=O)O1 (centres undefined),-1.4,-0.1,.,6.4,.
CCOC(=O)C1CN(S(=O)(=O)c2ccc(C)cc2)CCN1S(=O)(=O)c1ccc(C)cc1 (centres undefined),0.4,0.7,21.5*,-4.3,0.4
CCOC(=O)C1(CC2CCCCO2)CCN(Cc2cc3ccccc3[nH]2)CC1 (centres undefined),31.3*,27.7*,30.0*,-19.9,23.9*
C#CCOCCOCCOCCNc1nc(N2CCN(C(=O)CCCCCCCCCCNC(=O)[C@H]([C@@H](C)CC)n3cc(CCCCCN)nn3)CC2)nc(N2CCN(C(=O)CCCCCCCCCCNC(=O)[C@@H]([C@H](C)CC)n3cc(CCCCCN)nn3)CC2)n1,18.9,27.0*,.,-16.5,.
O=C1/C(=C\c2cc([N+](=O)[O-])ccc2O)SC(=S)N1Cc1ccc(Cl)cc1,96.2*,66.9*,.,-25.2,.
Cc1ccc(NS(=O)(=O)c2ccc(C(=O)N3CC(C)OC(C)C3)cc2)cc1 (centres undefined),41.0*,37.4*,.,-17.4,.
Cc1ccc2nc(/C(C#N)=C\c3ccc(N4CCOCC4)o3)[nH]c2c1,42.8*,30.1*,3.8,-17.7,1.7
O=[N+]([O-])c1cccc(NNS(=O)(=O)c2ccccc2F)c1,1.5,0.8,.,-2.5,.
CC(=O)c1cc2c(cc1NC(=O)CN1Cc3ccccc3C1=O)OCO2,-0.5,0.8,.,-1.7,.
COc1ccc(CC(=O)NC(=S)Nc2cccc(CO)c2)cc1,28.1*,27.2*,.,-20.4,.
CC(C)c1c(C(=O)N/N=C/c2ccc(C(F)(F)F)cc2)nnn1-c1nonc1N,66.0*,78.9*,.,-8.0,.
CC(=O)Nc1ccc(N2C(=O)c3cccc4c(O)ccc(c34)C2=O)cc1,172.4*,173.7*,.,-27.2,.
O=C(O)c1ccc(-c2ccc(/C=N/Nc3ccc([N+](=O)[O-])cc3)o2)cc1,50.8*,64.7*,38.7*,-33.2,23.7*
Nc1c(C(=O)c2ccccc2)sc2nsc(SCCN3CCOCC3)c12,48.5*,49.4*,8.2,-21.7,3.6
COc1cccc(NC(=S)NC(=O)Cc2ccc(Cl)cc2)c1,24.5*,30.9*,.,-19.2,.
COC(=O)c1ccc(NC(=O)Nc2ccc(F)cc2F)cc1,3.0,7.1,6.8,-2.1,5.4
COc1ccc2oc(C(=O)OCc3c(C)noc3C)c(C)c2c1,3.9,6.6,2.5,-11.4,0.9
C=CC[C@H](CC(=O)N(CCO)Cc1ccccc1)C(=O)N[C@H](COC(=O)[C@@H](CC=C)CC(=O)OC(C)(C)C)c1ccccc1,-0.5,0.2,.,-5.3,.
CCOC(=O)c1nn(-c2ccccc2)c2nnc(Cc3ccc(C)cc3)c(=O)n12,-2.8,0.2,0.1,12.2*,0.2
SMILES,OXTR agonist,V1R ag counter,TRPN1 ag,OXTR potentiate,TRPML3 ag
Cc1c2cc(O)c(=O)cc-2oc2cc(O)c(O)cc12,67.9*,7.8,1.3,-13.6,2.9
O=C(c1ccc(S(=O)(=O)Nc2ccccc2)cc1)N1CCCC(C(F)(F)F)C1 (centres undefined),36.1*,43.2*,.,-16.3,.
CC(CCc1ccccc1)NCc1cccc2ccccc12 (centres undefined),7.7,8.0,.,-13.2,.
Cn1c(N)c(-c2ccccc2)c2ccc([N+](=O)[O-])cc2c1=O,45.7*,51.2*,.,-17.5,.
Cc1ccc(SCC(=O)OCC(=O)N(C)CC(=O)Nc2ccc(F)cc2)cc1C,23.7*,23.0*,.,-15.7,.
CC(C)CSC1=NSC2=NC(=O)/C(=C\c3ccccc3)C(=N)N12,0.0,-0.6,-0.6,-3.3,-0.9
O=C(Nc1nnc(C(F)(F)F)s1)c1ccc(Br)s1,19.3,9.2,28.7*,-8.5,19.3*
C#CCOCCOCCOCCNc1nc(N2CCN(C(=O)CCCCCCCCCCNC(=O)[C@H](CCCCN)n3cc(CCO)nn3)CC2)nc(N2CCN(C(=O)CCCCCCCCCCNC(=O)[C@@H]([C@H](C)O)n3cc(C)nn3)CC2)n1,1.1,12.0,.,-7.8,.
CCOC(=O)C1CCCN(C2=NC(=O)/C(=C/c3ccc(OC)cc3)S2)C1 (centres undefined),-1.7,0.9,.,-1.5,.
O=C(O)C1CCN(C(=O)CSc2nnc3ccccn23)CC1,3.1,1.1,.,-5.1,.
Cc1ccccc1C(=O)NNC(=S)NC(=O)c1ccc(Cl)cc1Cl,73.5*,84.6*,71.7*,-14.0,56.6*
O=S(=O)(c1cnc(Cl)c(Cl)c1)N1CCc2ccccc21,-2.5,-1.2,-1.7,-5.4,15.7*
CCOc1ccc(NC(=O)CN(C)C(=O)C2CCN(C(=O)c3ccc(Cl)cc3)CC2)cc1OCC,-1.3,0.5,.,-0.5,.
COc1cccc2cc(C(=O)NCCc3c[nH]c4ccccc34)c(=O)oc12,4.2,2.1,0.9,-17.4,0.3
CN(C)C=Nc1nonc1-c1ccccc1,0.4,0.3,0.8,-1.3,0.2
Cc1cccc(C)c1NC(=O)COC(=O)c1ccc2c(c1)OCO2,-0.5,0.0,0.9,-8.8,0.7
Cc1ccc(C(=O)NCCOc2ccc(Cl)cc2)cc1,-1.2,-2.4,.,6.1,.
C/C(=N\Nc1ncnc2sc(C)c(C)c12)c1ccccn1,123.7*,134.2*,.,-15.1,.
COc1ccc(C(CNC(=O)c2cc(S(=O)(=O)N3CCN(c4ccccc4)CC3)ccc2Cl)N(C)C)cc1 (centres undefined),18.2,14.6,.,-13.5,.
COc1ccccc1NC(=S)NC(=O)Cc1ccc(Cl)cc1,21.8*,32.7*,.,-19.8,.
N#CC(C#N)=C(Nc1ccc(F)cc1)SCc1cccc(Br)c1,15.8,5.7,25.2*,-10.4,20.8*
Cc1ccccc1C1=NC(C(F)(F)F)(C(F)(F)F)c2c(n(C)c(=O)n(C)c2=O)N1,-1.1,0.3,0.3,-3.8,0.5
COc1cccc(C(=O)OCC(=O)Nc2sc3c(c2C(N)=O)CCC3)c1O,0.8,0.5,.,-5.0,.
CC(C)(C)C(=O)NC(=S)NNC(=O)C(c1ccccc1)c1ccccc1,89.0*,126.8*,167.6*,-8.6,113.7*
CN(C)/C=N/NC(=O)c1ccc(Cl)cc1,0.4,1.1,34.1*,-0.6,46.3*
